Converted amounts (≈) assume the structure as drawn. The source made the active and inactive calls. No cut-off for these calls is given here.
Assays:
[1] = target: Glycogen synthase kinase-3 beta (Homo sapiens, UniProt P49841); assay: Inhibition of GSK3beta
[2] = target: T1, Casein kinase II subunit alpha (Homo sapiens, UniProt P68400); assay: Inhibition of full length N-terminus His-tagged human CK2alpha expressed in insect Sf21 cells using BODIPY-FL-RRRDDDSDDD-CONH2 as substrate after 20 mins
[3] = target: Voltage-gated inwardly rectifying potassium channel KCNH2 (Homo sapiens, UniProt Q12809); assay: Inhibition of human Erg
Sequence of Voltage-gated inwardly rectifying potassium channel KCNH2 (Q12809 whole entry): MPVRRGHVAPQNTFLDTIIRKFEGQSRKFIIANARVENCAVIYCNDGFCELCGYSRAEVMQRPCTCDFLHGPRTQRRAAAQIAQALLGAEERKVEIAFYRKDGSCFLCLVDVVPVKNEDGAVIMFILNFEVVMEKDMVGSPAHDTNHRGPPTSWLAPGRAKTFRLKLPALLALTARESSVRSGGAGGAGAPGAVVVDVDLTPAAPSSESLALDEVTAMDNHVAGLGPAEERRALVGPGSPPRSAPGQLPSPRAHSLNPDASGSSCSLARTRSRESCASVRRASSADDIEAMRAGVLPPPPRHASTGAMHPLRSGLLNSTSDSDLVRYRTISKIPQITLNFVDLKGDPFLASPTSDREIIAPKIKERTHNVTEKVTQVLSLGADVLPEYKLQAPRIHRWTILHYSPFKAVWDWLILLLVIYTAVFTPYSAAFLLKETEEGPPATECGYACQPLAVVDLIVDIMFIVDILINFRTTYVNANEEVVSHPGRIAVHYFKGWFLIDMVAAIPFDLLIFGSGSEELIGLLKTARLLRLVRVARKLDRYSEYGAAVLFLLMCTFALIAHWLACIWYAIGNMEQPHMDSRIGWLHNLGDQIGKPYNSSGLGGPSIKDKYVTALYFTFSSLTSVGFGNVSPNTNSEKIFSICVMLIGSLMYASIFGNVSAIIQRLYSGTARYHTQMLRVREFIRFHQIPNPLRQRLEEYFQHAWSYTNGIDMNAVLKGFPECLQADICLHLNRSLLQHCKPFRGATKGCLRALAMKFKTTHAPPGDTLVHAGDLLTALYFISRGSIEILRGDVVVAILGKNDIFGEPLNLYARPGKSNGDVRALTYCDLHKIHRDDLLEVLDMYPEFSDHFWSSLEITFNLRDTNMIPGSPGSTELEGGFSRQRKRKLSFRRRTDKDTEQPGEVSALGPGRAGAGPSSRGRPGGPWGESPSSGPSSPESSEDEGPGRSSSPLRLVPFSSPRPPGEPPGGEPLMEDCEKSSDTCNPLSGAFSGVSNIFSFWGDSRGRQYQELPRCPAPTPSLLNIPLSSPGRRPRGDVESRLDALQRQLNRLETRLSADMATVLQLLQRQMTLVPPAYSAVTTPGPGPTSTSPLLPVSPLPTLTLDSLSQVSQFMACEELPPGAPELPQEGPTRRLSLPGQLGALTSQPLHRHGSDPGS

[4] = system: SW480; assay: Antiproliferative activity against human SW480 cells by alamar blue assay; format: functional
Method in brief: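 SW480 proliferation was measured with the Alamar Blue read-out, and GI50 is reported in μM.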

[5] = system: HCT-116; assay: Growth inhibition of human HCT116 cells after 72 hrs by alamar blue assay; format: functional; details: HCT-116, 72 h
Method in brief: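 HCT-116 proliferation was read out by Alamar Blue. GI50 is reported in μM as the mean of at least three experiments.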

[6] = target: Cyclin-dependent kinase 2 (Homo sapiens, UniProt P24941); assay: Inhibition of CDK2
[7] = target: Homeodomain-interacting protein kinase 2 (Homo sapiens, UniProt Q9H2X6); assay: Inhibition of HipK2
Sequence of Homeodomain-interacting protein kinase 2 (Q9H2X6 whole entry): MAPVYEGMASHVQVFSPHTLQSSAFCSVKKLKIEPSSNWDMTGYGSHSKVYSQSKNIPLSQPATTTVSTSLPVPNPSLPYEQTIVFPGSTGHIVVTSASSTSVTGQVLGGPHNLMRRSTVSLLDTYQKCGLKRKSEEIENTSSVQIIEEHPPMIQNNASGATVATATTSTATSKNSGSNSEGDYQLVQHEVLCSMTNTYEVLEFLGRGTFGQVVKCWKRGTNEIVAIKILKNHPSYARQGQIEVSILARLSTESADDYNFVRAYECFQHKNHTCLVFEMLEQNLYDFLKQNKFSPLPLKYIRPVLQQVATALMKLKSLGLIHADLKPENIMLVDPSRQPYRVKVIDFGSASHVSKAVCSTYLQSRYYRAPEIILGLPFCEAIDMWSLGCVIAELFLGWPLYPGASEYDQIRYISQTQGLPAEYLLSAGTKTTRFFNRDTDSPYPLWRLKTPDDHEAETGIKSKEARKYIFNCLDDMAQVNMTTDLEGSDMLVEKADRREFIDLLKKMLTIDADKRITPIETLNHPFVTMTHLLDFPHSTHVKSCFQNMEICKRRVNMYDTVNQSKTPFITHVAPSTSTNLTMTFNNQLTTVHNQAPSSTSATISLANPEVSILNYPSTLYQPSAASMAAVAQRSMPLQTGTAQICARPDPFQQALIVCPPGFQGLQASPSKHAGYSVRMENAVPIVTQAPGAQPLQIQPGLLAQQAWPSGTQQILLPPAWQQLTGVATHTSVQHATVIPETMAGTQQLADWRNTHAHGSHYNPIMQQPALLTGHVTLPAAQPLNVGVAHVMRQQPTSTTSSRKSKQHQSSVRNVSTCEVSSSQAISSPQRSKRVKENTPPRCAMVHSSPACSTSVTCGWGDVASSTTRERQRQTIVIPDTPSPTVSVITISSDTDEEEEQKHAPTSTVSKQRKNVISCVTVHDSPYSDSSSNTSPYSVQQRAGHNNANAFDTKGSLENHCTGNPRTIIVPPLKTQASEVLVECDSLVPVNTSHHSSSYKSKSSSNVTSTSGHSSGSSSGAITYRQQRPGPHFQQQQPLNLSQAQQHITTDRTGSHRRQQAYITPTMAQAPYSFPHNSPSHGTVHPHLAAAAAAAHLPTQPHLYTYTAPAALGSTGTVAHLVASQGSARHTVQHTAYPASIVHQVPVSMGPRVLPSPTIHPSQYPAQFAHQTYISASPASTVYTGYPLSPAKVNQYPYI

[8] = Fraction unbound in human plasma; format: ADME, cell-free
[9] = Lipophilicity, log D of the compound; format: physicochemical; details: octanol/water
[10] = Aqueous solubility of the compound; format: physicochemical; details: buffer
Method in brief: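 Solubility was determined in aqueous medium at pH 7.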

[11] = Clearance in rat at 10 mg/kg, po; format: ADME, organism-based; design: dose 10 mg/kg, route oral; details: in vivo
Method in brief: (§1)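 Rats received one oral dose of 10 mg/kg, and pharmacokinetic parameters were derived from that single administration.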

[12] = system: HCT-116; assay: Induction of apoptosis in human HCT116 cells assessed as caspase activation; format: functional, cell-based
[13] = system: MDR1; assay: Apparent permeability from apical to basolateral side in MDCK cells expressing MDR1; format: ADME, cell-based, Canis lupus familiaris; details: dog
[14] = target: T2, Cytochrome P450 1A2 (Homo sapiens, UniProt P05177); assay: Inhibition of CYP1A2; format: ADME
T2 sequence (P05177 whole entry): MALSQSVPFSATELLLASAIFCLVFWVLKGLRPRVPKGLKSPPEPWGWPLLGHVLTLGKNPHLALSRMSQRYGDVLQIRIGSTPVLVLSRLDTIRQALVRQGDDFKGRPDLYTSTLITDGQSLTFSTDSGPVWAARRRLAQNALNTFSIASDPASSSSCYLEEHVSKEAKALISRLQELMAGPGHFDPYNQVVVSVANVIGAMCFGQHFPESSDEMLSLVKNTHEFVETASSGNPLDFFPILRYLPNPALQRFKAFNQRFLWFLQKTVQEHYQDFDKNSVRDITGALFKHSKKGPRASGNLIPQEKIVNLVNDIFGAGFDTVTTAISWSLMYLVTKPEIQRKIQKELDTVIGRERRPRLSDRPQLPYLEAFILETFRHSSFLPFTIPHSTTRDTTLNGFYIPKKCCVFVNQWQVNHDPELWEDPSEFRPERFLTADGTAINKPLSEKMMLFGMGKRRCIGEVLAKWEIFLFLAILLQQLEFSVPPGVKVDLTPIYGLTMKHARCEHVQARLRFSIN

[15] = Oral bioavailability in rat at 10 mg/kg; format: ADME, organism-based; details: in vivo; method in brief: as §1
[16] = system: MDR1; assay: Apparent permeability from apical to basolateral side in pig LLC-PK1 cells expressing MDR1; format: ADME, cell-based, Sus scrofa
[17] = target: T1, Casein kinase II subunit alpha; assay: Inhibition of CK2alpha in human HCT116 cells assessed as decrease in AKT phosphorylation at S129 residue after 3 to 24 hrs
[18] = Intrinsic clearance in rat liver microsomes; format: ADME, Microsome; details: read-out: CLH
[19] = AUC in rat at 10 mg/kg, po; format: ADME, organism-based; design: dose 10 mg/kg, route oral; details: plasma; method in brief: as §1

T1 sequence (P68400 whole entry): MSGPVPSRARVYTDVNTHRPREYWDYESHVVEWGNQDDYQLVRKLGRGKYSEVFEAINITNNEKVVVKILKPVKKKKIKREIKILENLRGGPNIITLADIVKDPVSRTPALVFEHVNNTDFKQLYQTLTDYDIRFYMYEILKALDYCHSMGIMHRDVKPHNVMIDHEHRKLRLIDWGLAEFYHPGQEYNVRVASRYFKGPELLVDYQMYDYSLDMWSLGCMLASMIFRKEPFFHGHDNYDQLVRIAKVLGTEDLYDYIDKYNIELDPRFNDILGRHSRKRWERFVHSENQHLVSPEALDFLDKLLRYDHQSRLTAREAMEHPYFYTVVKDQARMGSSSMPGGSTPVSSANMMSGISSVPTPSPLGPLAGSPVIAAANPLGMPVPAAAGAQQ
Sequence of Glycogen synthase kinase-3 beta (P49841 whole entry): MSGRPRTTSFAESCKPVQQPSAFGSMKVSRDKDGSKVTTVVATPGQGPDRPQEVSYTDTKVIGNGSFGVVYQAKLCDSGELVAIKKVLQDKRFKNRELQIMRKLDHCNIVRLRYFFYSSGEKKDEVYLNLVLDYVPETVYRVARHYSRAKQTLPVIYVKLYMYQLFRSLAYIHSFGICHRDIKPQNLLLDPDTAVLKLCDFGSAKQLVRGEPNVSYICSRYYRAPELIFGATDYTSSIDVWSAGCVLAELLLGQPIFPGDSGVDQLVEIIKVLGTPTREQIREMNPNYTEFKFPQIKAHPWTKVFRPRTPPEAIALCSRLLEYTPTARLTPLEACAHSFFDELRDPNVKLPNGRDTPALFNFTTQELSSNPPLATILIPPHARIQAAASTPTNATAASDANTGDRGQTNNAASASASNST

SMILES | GI50 [4] [µM] | GI50 [5] [µM] | fraction unbound [8] | logD [9] | solubility [10] [µM] | also measured
CC(=O)Nc1ccc2cnn(-c3cc(NC4CC4)n4ncc(C#N)c4n3)c2c1 | 5 | 3.7 | – | – | – | IC50 [1]: 0.7 µM; IC50 [2]: 0.026 µM; IC50 [3]: > 33 µM; IC50 [6]: > 30 µM; IC50 [7]: 0.05 µM
CC(=O)Nc1ccc2c(c1)c(-c1cc(NC3CC3)n3ncc(C#N)c3n1)cn2CCO | 4.5 | 2.7 | – | – | – | –
COc1ccncc1-c1cc(NC2CC2)n2ncc(C#N)c2n1 | 15 | 16 | – | – | – | –
CC(=O)Nc1cc2c(ccn2-c2cc(NC3CC3)n3ncc(C#N)c3n2)cc1C | – | > 30 | – | – | – | –
CC(=O)Nc1ccc2ccn(-c3cc(NC4COC4)n4ncc(C#N)c4n3)c2c1 | 2.5 | 2.2 | 0.124 | 2.2 | 1 (≈ 0.387 µg/mL) | –
CC(=O)Nc1ccc2ccn(-c3cc(NCCCCO)n4ncc(C#N)c4n3)c2c1 | – | 2.8 | 0.041 | 2.6 | 8 (≈ 3.23 µg/mL) | –
CC(=O)Nc1ccc2ccn(-c3cc(NC4CC4)n4ncc(C#N)c4n3)c2c1 | 1 | 0.53 | < 0.01 | 3.3 | < 10 | IC50 [1]: 0.13 µM; CL/F [11]: 10 mL/min/kg; IC50 [3]: 8.6 µM; Activity [12]: Active; Papp A→B [13]: 22 ×10⁻⁶ cm/s; IC50 [6]: 26 µM; IC50 [7]: 0.03 µM; IC50 [14]: 0.1 µM; bioavailability [15]: 5%
CC(=O)Nc1ccc2ccn(-c3cc(NCCN4CCOCC4)n4ncc(C#N)c4n3)c2c1 | > 30 | – | 0.11 | – | 2 (≈ 0.889 µg/mL) | Papp A→B [16]: ≤ 5 ×10⁻⁶ cm/s
CC(=O)N(C)c1ccc2ccn(-c3cc(NC4CC4)n4ncc(C#N)c4n3)c2c1 | – | – | – | 2.9 | < 1 | IC50 [1]: 1.4 µM; IC50 [2]: 0.011 µM; IC50 [17]: 0.034 µM; CLint scaled [18]: 100 mL/min/kg; IC50 [6]: > 30 µM; IC50 [7]: < 0.003 µM
CC(=O)Nc1ccc2c(c1)c(-c1cc(NC3CC3)n3ncc(C#N)c3n1)cn2CCCO | 3.2 | 2.3 | – | – | – | –
CC(=O)Nc1ccc2c(c1)c(-c1cc(NC3CC3)n3ncc(C#N)c3n1)cn2C | 1.1 | 0.7 | – | – | – | –
COc1ccc(-c2cc(Nc3ccn(C)n3)n3ncc(C#N)c3n2)cc1 | – | 4.5 | – | – | – | –
CC(=O)Nc1ccc2c(c1)N(c1cc(NC3CC3)n3ncc(C#N)c3n1)CC2 | 0.73 | 0.53 | – | – | – | IC50 [3]: > 33 µM
CC(=O)Nc1ccc2c(c1)c(-c1cc(NC3CC3)n3ncc(C#N)c3n1)cn2CCC(=O)O | – | – | – | – | – | IC50 [1]: 6 µM; IC50 [6]: > 30 µM; IC50 [7]: 0.57 µM
CC(=O)Nc1ccc2ccn(-c3cc(NCCN4CCCC4)n4ncc(C#N)c4n3)c2c1 | – | – | 0.056 | 2.2 | 15 (≈ 6.43 µg/mL) | –
COc1ccc(-c2cc(NC3CC3)n3ncc(C#N)c3n2)cc1 | – | 14 | – | – | – | –
N#Cc1cnn2c(N)cc(-c3ccccc3)nc12 | – | > 30 | – | – | – | –
CC(=O)Nc1ccc2ccn(-c3cc(NCCCN(C)C)n4ncc(C#N)c4n3)c2c1 | 25 | – | 0.1 | 1.6 | 750 (≈ 312 µg/mL) | IC50 [1]: 2.6 µM; IC50 [2]: 0.03 µM; IC50 [17]: 1.2 µM; IC50 [6]: > 30 µM; IC50 [7]: 0.06 µM
COC(=O)CCn1cc(-c2cc(NC3CC3)n3ncc(C#N)c3n2)c2cc(NC(C)=O)ccc21 | 6.6 | – | – | – | – | –
N#Cc1cnn2c(N)cc(-c3cccs3)nc12 | – | > 30 | – | – | – | –
CC(=O)Nc1ccc2ccn(-c3cc(NCCCN4CCCC4)n4ncc(C#N)c4n3)c2c1 | 13 | – | 0.067 | 1.8 | > 1000 | Papp A→B [16]: ≤ 5 ×10⁻⁶ cm/s; AUC [19]: 0.065 µM·h
CS(=O)(=O)Cc1ccc2ccn(-c3cc(NC4CC4)n4ncc(C#N)c4n3)c2c1 | – | 16.4 | 0.018 | 2.5 | < 1 | –
N#Cc1cnn2c(NC3CC3)cc(-n3ccc4ccc(CO)cc43)nc12 | – | 10.1 | 0.019 | 3.1 | < 1 | –
CC(=O)Nc1cnc2ccn(-c3cc(NC4CC4)n4ncc(C#N)c4n3)c2c1 | 2.1 | 3 | – | – | – | IC50 [1]: 1 µM; IC50 [2]: < 0.003 µM; IC50 [6]: > 30 µM; IC50 [7]: 0.02 µM; IC50 [14]: > 20 µM
CC(=O)Nc1ccc2ccn(-c3cc(Nc4ccn(C)n4)n4ncc(C#N)c4n3)c2c1 | 0.56 | 0.46 | – | – | – | –
CC(=O)Nc1ccc2[nH]cc(-c3cc(NC4CC4)n4ncc(C#N)c4n3)c2c1 | 0.7 | 0.7 | – | – | – | IC50 [1]: 0.25 µM; IC50 [2]: 0.005 µM; IC50 [17]: 0.077 µM; IC50 [6]: 14 µM; IC50 [7]: < 0.003 µM

Reference: ChEMBL document CHEMBL2062503, “Potent and Selective Inhibitors of CK2 Kinase Identified through Structure-Guided Hybridization” (ACS Med Chem Lett, 2012)
